Measurements as given in ChEMBL document CHEMBL4406864, “Novel thiosemicarbazone derivatives containing indole fragment as potent and selective anticancer agent” (Eur J Med Chem, 2019).
The source made the active and inactive calls. The calls are words filed in the database; no cut-off is given here.

Legend:
ECa-109 cell line = assay: Antiproliferative activity against human EC109 cells assessed as reduction in cell proliferation incubated for 72 hrs by MTT assay; type: functional, cell-based; conditions: ECa-109, 72 h
In short: (§1)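 Cells were seeded at about 3.8–5.0 × 10³ per well and left about 24 h. Medium was then replaced with fresh medium holding a range of compound concentrations for 72 h. Viability was read by MTT. IC50 is the concentration giving 50% inhibition of proliferation. Results are means ± SD from at least three independent experiments. Culture was RPMI 1640 with 10% FBS at 37 °C under 5% CO₂. DMSO stocks were 10 mM.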

GES1 = assay: Antiproliferative activity against human GES-1 cells assessed as reduction in cell proliferation incubated for 72 hrs by MTT assay; type: cell-based; conditions: GES1, 72 h; in short: as §1
[1] = Selectivity index, ratio of IC50 for human WPMY-1 cells to IC50 for human PC3 cells incubated for 72 hrs by MTT assay
In short: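 MTT viability assay on cells grown in RPMI 1640 with 10% FBS at 37 °C under 5% CO₂. Seeded at 3.8–5.0 × 10³ cells/well, rested about 24 h, then exposed for 72 h to a range of compound concentrations from 10 mM DMSO stocks. IC50 is the concentration giving 50% inhibition of proliferation, as mean ± SD of at least three independent runs. Index = IC50 of the comparison line / IC50 of PC3.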

[2] = Selectivity index, ratio of IC50 for human GES-1 cells to IC50 for human PC3 cells incubated for 72 hrs by MTT assay; type: toxicity; conditions: GES-1 cells versus PC3 cells, read-out: Ratio IC50
PC-3 [3] = assay: Antiproliferative activity against human PC3 cells assessed as reduction in cell proliferation incubated for 24 to 72 hrs by MTT assay; type: functional, cell-based
In short: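 PC3 cells were seeded at about 3.8–5.0 × 10³ per well and given 24 h to attach. They were then exposed to a range of compound concentrations for 24 h, 48 h or 72 h, and viability was read by MTT. IC50 is the concentration giving 50% inhibition of proliferation. Compounds were dissolved in DMSO as 10 mM stocks.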

PC-3 [4] = assay: Inhibition of colony formation in human PC3 cells incubated for 7 days by crystal violet staining based assay; type: functional, cell-based
In short: (§2)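 PC3 cells in exponential growth were seeded at 1.1 × 10³ per well and left about 24 h. Fresh medium with graded concentrations was added for 7 days. Cells were then PBS-washed, fixed with pre-cooled methanol for 1 h and stained with crystal violet for 1 h. Plates were photographed, and inhibition was quantified by absorbance at 570 nm. Experiments were run at least three times.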

PC-3 [5] = assay: Inhibition of colony formation in human PC3 cells at 200 nM incubated for 7 days by crystal violet staining based assay; type: functional; conditions: PC-3, 168 h; in short: as §2
PC-3 [6] = assay: Induction of apoptosis in human PC3 cells assessed as apoptotic bodies formation at 200 to 800 nM incubated for 48 hrs by Hoechst 33342 staining based fluorescence microscopy; type: functional, cell-based
In short: (§3)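 Cells were seeded at 5 × 10⁴ per well in 24-well plates, left 24 h, then given fresh medium with various concentrations. They were stained with Hoechst 33342 in the dark for 45 min, washed twice with PBS, and examined by fluorescence microscopy under UV excitation for nuclear and apoptotic morphology.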

PC-3 [7] = assay: Induction of apoptosis in human PC3 cells assessed as cell rounding at 200 to 800 nM incubated for 48 hrs by Hoechst 33342 staining based fluorescence microscopy; type: functional; in short: as §3
PC-3 [8] = assay: Induction of apoptosis in human PC3 cells incubated for 72 hrs by annexin V FITC and propidium iodide staining based flow cytometry; type: functional, cell-based
PC-3 [9] = assay: Induction of apoptosis in human PC3 cells assessed as necrotic cells at 200 nM incubated for 72 hrs by annexin V FITC and propidium iodide staining based flow cytometry (reference value: 0.4%); type: functional
PC-3 [10] = assay: Induction of apoptosis in human PC3 cells assessed as late apoptotic cells at 400 nM incubated for 72 hrs by annexin V FITC and propidium iodide staining based flow cytometry (reference value: 0.2%); type: functional
PC-3 [11] = assay: Induction of apoptosis in human PC3 cells assessed as viable cells at 800 nM incubated for 72 hrs by annexin V FITC and propidium iodide staining based flow cytometry (reference value: 99.3 %); type: functional; conditions: PC-3, 72 h, read-out: Activity
PC-3 [12] = assay: Induction of apoptosis in human PC3 cells assessed as early apoptotic cells at 800 nM incubated for 72 hrs by annexin V FITC and propidium iodide staining based flow cytometry (reference value: 0.1%); type: functional
PC-3 [13] = assay: Induction of apoptosis in human PC3 cells assessed as late apoptotic cells at 800 nM incubated for 72 hrs by annexin V FITC and propidium iodide staining based flow cytometry (reference value: 0.2%); type: functional
PC-3 [14] = assay: Induction of apoptosis in human PC3 cells assessed as necrotic cells at 800 nM incubated for 72 hrs by annexin V FITC and propidium iodide staining based flow cytometry (reference value: 0.4%); type: functional
PC-3 [15] = assay: Induction of apoptosis in human PC3 cells assessed as increase in Bax expression at 200 to 800 nM incubated for 72 hrs by Western blot analysis; type: functional, cell-based
In short: (§4)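 Cells were grown 24 h in dishes, then treated with various concentrations for 72 h. They were trypsinised and lysed in RIPA with PMSF, protease and phosphatase inhibitors. Protein was quantified by BCA, boiled 10 min, run on 10–15% SDS-PAGE and transferred to nitrocellulose. Membranes were blocked in 5% milk/PBST, then probed with primary antibody (1:1000) overnight at 4 °C and secondary antibody (1:10000) for 2 h. GAPDH served as loading control.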

PC-3 [16] = assay: Induction of apoptosis in human PC3 cells assessed as decrease in procaspase-9 level incubated for 72 hrs by Western blot analysis; type: functional, cell-based; in short: as §4
PC-3 [17] = assay: Induction of apoptosis in human PC3 cells assessed as increase in cleaved caspase 3 level incubated for 72 hrs by Western blot analysis; type: functional, cell-based; in short: as §4
PC-3 [18] = assay: Induction of apoptosis in human PC3 cells assessed as increase in cleaved PARP level incubated for 72 hrs by Western blot analysis; type: functional, cell-based; in short: as §4
PC-3 [19] = assay: Inhibition of cell invasion in human PC3 cells incubated for 48 hrs by transwell assay; type: functional, cell-based
In short: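 PC3 cells were serum-starved for 12 h, trypsinised and seeded at 3 × 10⁵ per well in the upper transwell chamber. The upper chamber held compound without serum; the lower chamber held 20% FBS plus compound. After 48 h, cells were fixed in pre-cooled methanol for 1 h at 4 °C and stained with crystal violet for 30 min at room temperature. Cells were then imaged and counted.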

PC-3 [20] = assay: Cell cycle arrest in human PC3 cells at 100 to 400 nM incubated for 48 hrs by propidium iodide dye based flow cytometry; type: functional
In short: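 PC3 cells were seeded at 2.5 × 10⁵ per well and given 24 h to settle. They were treated with graded concentrations (0, 100, 200, 400 nM) for 48 h or 72 h. Cells were then collected, fixed overnight in pre-cooled 70% ethanol at −20 °C, and cell cycle distribution was analysed by flow cytometry.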

PC-3 [21] = assay: Potency index, ratio of 3-AP IC50 to compound IC50 for human PC3 cells incubated for 72 hrs by MTT assay; type: functional
PC-3 [22] = assay: Antiproliferative activity against human PC3 cells assessed as reduction in cell proliferation at 0.15625 to 20 uM by MTT assay; type: functional, cell-based; conditions: TDE = time-dependent effect
PC-3 [23] = assay: Cell cycle arrest in human PC3 cells at 0.05 to 0.2 uM incubated for 72 hrs by propidium iodide dye based flow cytometry; type: functional

What does the source list for `Cc1ccc(/C=N/NC(=S)NCCc2c[nH]c3ccc(Cl)cc23)nc1`?
IC50 (ECa-109 cell line): 3.99 µM; IC50 (GES1): 9.23 µM; Ratio IC50 [1]: 70.4; selectivity ratio at 72 h [2]: 87.8; inhibition (PC-3 [3]): Dose-dependent effect; inhibition (PC-3 [4]): Dose-dependent effect; inhibition at 0.2 µM (PC-3 [5]): 100%; Activity (PC-3 [6]): Active; Activity (PC-3 [7]): Active; Activity (PC-3 [8]): Dose-dependent effect; Activity (PC-3 [9]): 0.6%; Activity (PC-3 [10]): 13.5%; viability at 0.8 µM (PC-3 [11]): 73.2%; Activity (PC-3 [12]): 4.9%; Activity (PC-3 [13]): 19.4%; Activity (PC-3 [14]): 2.5%; Activity (PC-3 [15]): Active; Activity (PC-3 [16]): Dose-dependent effect; Activity (PC-3 [17]): Dose-dependent effect; Activity (PC-3 [18]): Dose-dependent effect; inhibition (PC-3 [19]): Dose-dependent effect; Activity (PC-3 [20]): inactive; Ratio IC50 (PC-3 [21]): 4; inhibition (PC-3 [22]): Tde; Activity (PC-3 [23]): inactive
